# SIAE inh = human SIAE inhibitors, primary screen, biochemical, fluorescence polarization, FP-Rh probe, 1536-well HTS; inhibition, % at 9.66 µM; 370,000 tested, 0.69% active; AID 1053197, 2014; SIAE FP-Rh probe binding;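 active means inhibition above a cutoff: mean of compounds within the control limits plus 3 SD of those, cut at about 17% in these data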
# HTRA1 inh = HTRA1 serine protease inhibitors, primary screen, biochemical, fluorescence polarization, HTS | Q92743 | recombinant HTRA1, FP-rhodamine activity-based probe | inhibition, % at 5.96 µM | 340,000 tested, 0.5% active; in the data active means inhibition above about 36%
# Target sequence (Q92743 whole entry, looked up): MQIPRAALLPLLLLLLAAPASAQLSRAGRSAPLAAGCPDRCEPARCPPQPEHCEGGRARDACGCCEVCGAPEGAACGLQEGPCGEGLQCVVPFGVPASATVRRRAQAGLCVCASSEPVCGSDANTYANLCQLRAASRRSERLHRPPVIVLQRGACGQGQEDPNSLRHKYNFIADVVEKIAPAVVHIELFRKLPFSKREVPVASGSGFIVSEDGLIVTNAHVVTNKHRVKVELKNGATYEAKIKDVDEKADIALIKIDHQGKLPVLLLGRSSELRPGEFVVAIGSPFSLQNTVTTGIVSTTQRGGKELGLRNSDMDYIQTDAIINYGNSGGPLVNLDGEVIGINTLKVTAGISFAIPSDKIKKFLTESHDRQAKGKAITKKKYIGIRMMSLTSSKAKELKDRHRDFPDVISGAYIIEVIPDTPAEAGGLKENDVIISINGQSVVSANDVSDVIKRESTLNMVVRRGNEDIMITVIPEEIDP
# mABHD4 FP = ABHD4 inhibitors, primary screen, biochemical, fluorescence polarization, mouse. (Lyso)-N-acylphosphatidylethanolamine lipase (Mus musculus), Q8VD66. purified mABHD4, FP-Rh probe fluorescence polarization. inhibition, % at 8.92 µM. 370,000 tested, 0.54% active. AID 720543, 2013;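 active means inhibition exceeding the mean over every tested compound plus 3 SD, cut at about 30% in these data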
#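 Test system: mouse ABHD4 enzyme, wild type. Reagent: FP-Rh fluorescent activity-based probe, added after compound pre-incubation. Timing: pre-incubation 45 min, probe exposure 60 min, at 25 °C. Technique: FP readout, ex 525 nm / em 598 nm. Benchmarks: high control S159A mutant with DMSO, low control median of compound wells.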
# rCAG binder = binders of r(CAG) RNA repeats, primary screen, biochemical, fluorescence | r(CAG) RNA repeat, TO-PRO-1 dye displacement fluorescence | inhibition, % at 3 µM | 370,000 tested, 1.3% active;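 active means inhibition above the plate cutoff, the mean of all test compounds on that plate plus 3 SD, cut at about 35% in these data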;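 further: higher means more dye released from RNA so lower well fluorescence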
# TCR-CD3 inh = inhibitors of human TCR-CD3 interaction, primary screen, biochemical, fluorescence, TAMRA-labeled TCR probe; AID 651800, 2012; inhibition, % at 9.4 µM; 360,000 tested, 0.37% active; T-cell receptor (TCR); in the data active means inhibition above about 19%;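 further: recombinant mutant TCR 2C K166C tagged with TAMRA read by polarization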
# Numbers stand for hits; 0 = inactive; - = not tested or not shown. Sampled rows, rich in hits. Any-hit rate of the full collection: about 2.5%.
SMILES,SIAE inh,HTRA1 inh,mABHD4 FP,rCAG binder,TCR-CD3 inh
O=C(N1CCCCC1)N1CCN(S(=O)(=O)c2cccc([N+](=O)[O-])c2)CC1,0,0,0,0,0
O=[N+]([O-])c1ccc(S(=O)(=O)Nc2ccc(-c3csc(-c4ccccc4)n3)cc2)cc1,0,-,0,78.6,0
COc1ccccc1NC(=O)Nc1nc(C(N)Cc2ccc(C(F)(F)F)cc2)cs1 (stereo unspecified),0,-,0,0,0
CCOC(=O)C1CCN(c2nc(N)c3c(N)nc(SCC(=O)O)cc3c2C#N)CC1,0,0,0,34.8,0
N#C/C(=C/c1ccc(F)cc1)S(=O)(=O)c1ccccc1,0,0,0,0,0
Nc1ncnc2nc(SCc3ccc(Cl)cc3Cl)[nH]c12,21.3,0,0,0,0
COc1ccc(C(=O)Nc2nc3ccccc3[nH]2)cc1OC,0,0,0,0,0
O=C(O)c1cccc(S(=O)(=O)N2CCC(Cc3ccccc3)CC2)c1,0,0,0,0,0
CCOC(=O)c1[nH]c2ccc(F)cc2c1NC(=O)c1cc(OC)c(OC)c(OC)c1,0,0,0,0,0
Cc1cc(C)cc(OC(=O)CCN2C(=O)C3C4C=CC(C5CC45)C3C2=O)c1 (stereo unspecified),0,0,0,0,0
N=c1c(C(=O)NC2CCCCC2)cc2c(=O)n3ccccc3nc2n1CCc1ccccc1,92.5,0,0,0,0
O=C(O)C1Nc2c(C(F)(F)F)ccc(Cl)c2C2C=CCC12 (stereo unspecified),0,0,35.9,0,0
CCOc1ccccc1N1CCN(S(=O)(=O)c2ccc3c4c(cccc24)C(=O)N3)CC1,0,0,0,37.3,0
COc1ccc2c(c1)c(=O)oc1c(C)c(OC(C)C(=O)N[C@@H](Cc3c[nH]c4ccc(O)cc34)C(=O)O)ccc12 (stereo partly specified),0,0,0,68.6,0
Cc1cc(N=Nc2ccccc2C(=O)O)c(C)c(C)c1O,0,0,0,49.7,0
Cc1ccc2c(c1C)NC(C(=O)O)C1CC=CC21 (stereo unspecified),-,51.1,-,-,-
N#CC1=C(SCC(=O)Nc2cccc3cccnc23)NC(=O)C(C#N)C12CCCCC2 (stereo unspecified),0,0,0,48.0,0
CCOC(=O)CC1COc2ccccc2N1C(=O)c1cccc([N+](=O)[O-])c1 (stereo unspecified),0,0,0,0,0
c1ccc(-c2ccc(C3=Nn4c(nnc4-c4cccs4)SC3)cc2)cc1,0,-,0,0,0
CC(C)CC1NC(=O)N(CC(=O)N2c3ccccc3NC(=O)C2(C)C)C1=O (stereo unspecified),20.2,0,0,0,0
COc1ccc(S(=O)(=O)NCc2ccc(F)cc2)cc1OC,0,0,0,0,0
CCOC(=O)c1c(-c2ccc(OC)cc2)csc1NC(=O)CSc1nnc(C)c(=O)[nH]1,0,0,0,63.0,0
O=C(Nc1ccccc1)c1ccccc1NS(=O)(=O)c1ccc(Cl)s1,0,0,0,60.0,0
S=C(NNc1ccnc2cc(Cl)ccc12)Nc1ccc(Cl)cc1Cl,19.4,0,0,0,0
N#CC1=C(N)n2c(s/c(=C\c3cccs3)c2=O)=C(C#N)C1c1cccs1 (stereo unspecified),0,0,0,51.5,0
SMILES,SIAE inh,HTRA1 inh,mABHD4 FP,rCAG binder,TCR-CD3 inh
C(#CC1CCCCC1)c1ccc2c(c1)COc1c3ccccc3nn1-2,0,0,0,0,0
COc1cc(/C=C2/N=C(c3ccccc3)OC2=O)c(F)cc1OCc1ccccc1,0,0,0,40.1,0
CC(=O)Nc1ccc(OC(F)(F)C(F)F)c(NC(C)=O)c1,0,0,0,0,0
CC(C)c1nnc(NC(=O)CCN2C(=O)c3ccccc3C2=O)s1,0,0,0,0,0
CCCCCn1c(=O)c(C(=O)c2ccccc2)nc2ccccc21,0,0,0,0,0
CCn1c(C(=O)O)c(CC(=O)Nc2cccc(C(F)(F)F)c2)c2ccccc21,0,0,0,34.7,0
Cc1nc2c(C(=O)NCc3ccccc3)c[nH]n2c(=O)c1Cl,0,0,0,41.4,0
O=C(Nc1sc2c(c1C(=O)O)CCCC2)c1cccc(Cl)c1,0,0,0,84.4,0
COc1ccc(C(=O)N2CCN(Cc3cc(OC)ccc3OC)CC2)cc1,0,0,0,0,0

# Screening results: PubChem, The Scripps Research Institute Molecular Screening Center
